Source: ChEMBL document CHEMBL4257550, “Novel hybrids derived from aspirin and chalcones potently suppress colorectal cancer in vitro and in vivo” (Medchemcomm, 2018)
The source made the active and inactive calls. The rule behind the calls is not given here.

Key:
DLD-1 [1] = assay: Antiproliferative activity against human DLD1 cells after 72 hrs by MTT assay; format: functional, cell-based; settings: DLD-1, 72 h
Outline: (§1)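 HCT-8, DLD-1 and CCD841 cells seeded in 96-well plates, exposed to vehicle or compound for 72 h. MTT (5 mg/mL in PBS) added for a further 4 h, formazan dissolved in DMSO, absorbance read at 570 nm. IC50 taken as the concentration inhibiting 50% of proliferation; mean ± SD of three independent experiments.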

DLD-1 [2] = assay: Antiproliferative activity against human DLD1 cells at 10 uM after 72 hrs by MTT assay relative to control; format: functional
Outline: (§2)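 Cells treated with or without compound at 10 μM for 72 h, proliferation measured by MTT (4 h, formazan in DMSO, 570 nm). Inhibition (%) relative to untreated cells; mean ± SD of three independent experiments.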

HCT-8 [3] = assay: Antiproliferative activity against human HCT8 cells after 72 hrs by MTT assay; format: functional, cell-based; settings: HCT-8, 72 h; outline: as §1
HCT-8 [4] = assay: Antiproliferative activity against human HCT8 cells at 10 uM after 72 hrs by MTT assay relative to control; format: functional; outline: as §2
DLD-1 [5] = assay: Antiproliferative activity against human DLD1 cells after 72 hrs in presence of ASA by MTT assay; format: functional, cell-based; settings: DLD-1, 72 h; outline: as §1
HCT-8 [6] = assay: Antiproliferative activity against human HCT8 cells after 72 hrs in presence of ASA by MTT assay; format: functional, cell-based; settings: HCT-8, 72 h; outline: as §1
[7] = Cytotoxicity against human CCD-841 cells after 72 hrs by MTT assay; format: cell-based; settings: CCD-841, 72 h; outline: as §1
HCT-8 [8] = assay: Induction of apoptosis in human HCT8 cells assessed as early apoptotic cells at 2.5 uM after 24 hrs by Annexin V-FITC/propidium iodide staining based flow cytometry (reference value: 0.25%); format: functional
HCT-8 [9] = assay: Cell cycle arrest in human HCT8 cells assessed as accumulation at G2 phase at 10 uM after 24 hrs by propidium iodide staining based flow cytometry (reference value: 23.77%); format: functional
[10] = Selectivity index, ratio of IC50 for human CCD-841 cells to IC50 for DLD1 human cells; format: toxicity; settings: CCD-841 cells versus DLD1 cells
Outline: (§3)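 Ratio of the CCD841 MTT IC50 to the HCT-8 or DLD-1 IC50, each IC50 from a 72 h MTT assay (570 nm), mean of three independent experiments.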

HCT-8 [11] = assay: Induction of apoptosis in human HCT8 cells assessed as late apoptotic cells at 2.5 uM after 24 hrs by Annexin V-FITC/propidium iodide staining based flow cytometry (reference value: 2.4%); format: functional
HCT-8 [12] = assay: Induction of apoptosis in human HCT8 cells after 24 hrs by Annexin V-FITC/propidium iodide staining based flow cytometry; format: functional, cell-based
HCT-8 [13] = assay: Antitumor activity against human HCT8 cells xenografted in BALB/c mouse assessed as reduction in tumor volume at 60 mg/kg, ip administered daily for 32 days measured every 4 days during compound dosing; format: functional, organism-based
Outline: (§4)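 Male BALB/c nude mice (5–6 weeks, 18–20 g) inoculated s.c. with 1 × 10^7 HCT-8 cells. At tumours of 180–200 mm³, mice randomized and dosed i.p. daily for 32 days with 60 mg/kg or an equal volume of Tween 80/PBS (5:95) vehicle. Caliper length and width every 4 days, TV = width² × length/2. Tumour weight and body weight also recorded; n = 6 per group, mean ± SD.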

HCT-8 [14] = assay: Induction of apoptosis in human HCT8 cells assessed as increase in cleaved caspase3 expression after 24 hrs by Western blotting analysis; format: functional, cell-based
Outline: (§5)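 HCT-8 cells (1 × 10^6/well, six-well plates) left overnight, then given 0.1% DMSO or compound (0, 2.5, 5, 10 μM) for 24 h. Lysed 30 min at 4 °C, cleared at 15000 rpm, protein by BCA. 20 μg per lane on 7.5% SDS-PAGE, moved to PVDF, blocked in 5% milk/TBS-0.05% Tween 20. Probed for caspase 3, cleaved caspase 3, PARP, cleaved PARP and GAPDH; ECL detection.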

HCT-8 [15] = assay: Cell cycle arrest in human HCT8 cells assessed as accumulation at G2 phase at 5 uM after 24 hrs by propidium iodide staining based flow cytometry (reference value: 23.77%); format: functional
HCT-8 [16] = assay: Induction of apoptosis in human HCT8 cells assessed as early apoptotic cells at 10 uM after 24 hrs by Annexin V-FITC/propidium iodide staining based flow cytometry (reference value: 0.25%); format: functional
HCT-8 [17] = assay: Cell cycle arrest in human HCT8 cells assessed as accumulation at G1 phase at 5 uM after 24 hrs by propidium iodide staining based flow cytometry (reference value: 48.08%); format: functional
HCT-8 [18] = assay: Cell cycle arrest in human HCT8 cells assessed as accumulation at S phase at 10 uM after 24 hrs by propidium iodide staining based flow cytometry (reference value: 36.19%); format: functional
[19] = Selectivity index, ratio of IC50 for human CCD-841 cells to IC50 for HCT8 human cells; format: toxicity; settings: CCD-841 cells versus HCT8 cells, read-out: Ratio IC50; outline: as §3
HCT-8 [20] = assay: Cell cycle arrest in human HCT8 cells assessed as accumulation at G0/G1 phase after 24 hrs by propidium iodide staining based flow cytometry; format: functional
HCT-8 [21] = assay: Induction of reactive oxygen species generation in human HCT8 cells at 2.5 to 10 uM after 24 hrs by DCFH-DA staining based flow cytometry; format: functional, cell-based
Outline: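 HCT-8 cells exposed to 0, 2.5, 5 or 10 μM for 24 h, loaded with 10 μM DCFH-DA at 37 °C for 20 min, washed three times in PBS. Intracellular ROS as DCF fluorescence by flow cytometry, Ex/Em 488/530 nm.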

HCT-8 [22] = assay: Cell cycle arrest in human HCT8 cells assessed as accumulation at S phase at 5 uM after 24 hrs by propidium iodide staining based flow cytometry (reference value: 36.19%); format: functional
Mus musculus = assay: Toxicity in BALB/c mouse xenografted with human HCT8 cells assessed as change in body weight at 60 mg/kg, ip administered daily for 32 days; format: organism-based; settings: in vivo, 768 h; outline: as §4
HCT-8 [23] = assay: Induction of apoptosis in human HCT8 cells assessed as early apoptotic cells at 5 uM after 24 hrs by Annexin V-FITC/propidium iodide staining based flow cytometry (reference value: 0.25%); format: functional
HCT-8 [24] = assay: Antitumor activity against human HCT8 cells xenografted in BALB/c mouse assessed as reduction in tumor weight at 60 mg/kg, ip administered daily for 32 days measured every 4 days during compound dosing relative to control; format: functional; set-up: scale not given: the % may be the effect or the level left; outline: as §4
HCT-8 [25] = assay: Cell cycle arrest in human HCT8 cells assessed as accumulation at G1 phase at 10 uM after 24 hrs by propidium iodide staining based flow cytometry (reference value: 48.08%); format: functional
HCT-8 [26] = assay: Induction of apoptosis in human HCT8 cells assessed as late apoptotic cells at 10 uM after 24 hrs by Annexin V-FITC/propidium iodide staining based flow cytometry (reference value: 2.4%); format: functional
HCT-8 [27] = assay: Cell cycle arrest in human HCT8 cells assessed as accumulation at G2 phase at 2.5 uM after 24 hrs by propidium iodide staining based flow cytometry (reference value: 23.77%); format: functional
HCT-8 [28] = assay: Cell cycle arrest in human HCT8 cells assessed as accumulation at S phase at 2.5 uM after 24 hrs by propidium iodide staining based flow cytometry (reference value: 36.19%); format: functional
HCT-8 [29] = assay: Induction of apoptosis in human HCT8 cells assessed as late apoptotic cells at 5 uM after 24 hrs by Annexin V-FITC/propidium iodide staining based flow cytometry (reference value: 2.4%); format: functional
HCT-8 [30] = assay: Cell cycle arrest in human HCT8 cells assessed as accumulation at G1 phase at 2.5 uM after 24 hrs by propidium iodide staining based flow cytometry (reference value: 48.08%); format: functional
HCT-8 [31] = assay: Induction of apoptosis in human HCT8 cells assessed as increase in cleaved PARP expression after 24 hrs by Western blotting analysis; format: functional, cell-based; outline: as §5

For CC(=O)Oc1ccccc1C(=O)Oc1ccc(F)cc1/C=C/C(=O)c1ccc(Cl)cc1, the IC50 (DLD-1 [1]) was 3.5 µM, the Activity (DLD-1 [2]) was >50% and the IC50 (HCT-8 [3]) was 2.7 µM. For the same compound, the Activity (HCT-8 [4]) was >50%.

In the case of CC(=O)Oc1ccccc1C(=O)Oc1ccccc1/C=C/C(=O)c1ccc(Cl)cc1, the Activity (DLD-1 [2]) is reported as >50% and the Activity (HCT-8 [4]) is reported as >50%.

O=C(/C=C/c1cc(F)ccc1O)c1ccc(Cl)cc1 gave an IC50 (DLD-1 [5]) of 8 µM, an IC50 (DLD-1 [1]) of 13.2 µM and an IC50 (HCT-8 [3]) of 25.6 µM. The IC50 (HCT-8 [6]) was 9.3 µM.

With CC(=O)Oc1ccccc1C(=O)Oc1ccc(Cl)cc1/C=C/C(=O)c1ccc(Cl)cc1 the Activity (DLD-1 [2]) was “Active” and the Activity (HCT-8 [4]) was “Active”.

O=c1[nH]cc(F)c(=O)[nH]1 [FLUOROURACIL] showed an IC50 [7] of 35.7 µM.

In the case of CC(=O)Oc1ccccc1C(=O)O [ASPIRIN], the IC50 (DLD-1 [1]) is reported as > 100 µM and the IC50 (HCT-8 [3]) is reported as > 100 µM.

With COc1ccc(/C=C/C(=O)c2ccc(Cl)cc2)c(OC(=O)c2ccccc2OC(C)=O)c1 the Activity (DLD-1 [2]) was “Active” and the Activity (HCT-8 [4]) was “Active”.

In the case of COc1ccc(O)c(/C=C/C(=O)c2ccc(Cl)cc2)c1, the IC50 (DLD-1 [5]) is reported as 6.9 µM, the IC50 (DLD-1 [1]) is reported as 14.7 µM and the IC50 (HCT-8 [3]) is reported as 19.7 µM. The IC50 (HCT-8 [6]) was 6.3 µM.

For CC(=O)Oc1ccccc1C(=O)Oc1ccccc1/C=C/C(=O)c1ccc(C#N)cc1, the Activity (DLD-1 [2]) was “Active” and the Activity (HCT-8 [4]) was “Active”.

With COc1cccc(/C=C/C(=O)c2ccc(Cl)cc2)c1OC(=O)c1ccccc1OC(C)=O the Activity (DLD-1 [2]) was “Active” and the Activity (HCT-8 [4]) was “Active”.

For COc1ccc(OC(=O)c2ccccc2OC(C)=O)c(/C=C/C(=O)c2ccc(Cl)cc2)c1, the Activity (HCT-8 [8]) was 9.7%, the Activity (HCT-8 [9]) was 8.77% and the selectivity ratio [10] was 7.2. The Activity (HCT-8 [11]) was 6.41%, the Activity (HCT-8 [12]) was “Dose-dependent effect” and the Activity (HCT-8 [13]) was “Active”. The Activity (HCT-8 [14]) was “Dose-dependent effect”, the IC50 [7] was 19.4 µM and the Activity (HCT-8 [15]) was 10.82%. It also gave an Activity (HCT-8 [16]) of 21.46%, an Activity (HCT-8 [17]) of 51.03% and an Activity (HCT-8 [18]) of 34.77%. The IC50 (DLD-1 [1]) was 2.7 µM, the selectivity ratio [19] was 8 and the Activity (HCT-8 [20]) was “Dose-dependent effect”. The Activity (HCT-8 [21]) was “Active”, the Activity (HCT-8 [22]) was 38.16% and the Activity (Mus musculus) was “Non-Toxic”. The Activity (HCT-8 [23]) was 14.22%, the Activity (HCT-8 [24]) was 42% and the Activity (DLD-1 [2]) was >50%. The IC50 (HCT-8 [3]) was 2.4 µM, the Activity (HCT-8 [25]) was 56.46% and the Activity (HCT-8 [26]) was 37.01%. The Activity (HCT-8 [4]) was >50%, the Activity (HCT-8 [27]) was 17.76% and the Activity (HCT-8 [28]) was 34.16%. For the same compound, the Activity (HCT-8 [29]) was 13.49%, the Activity (HCT-8 [30]) was 48.08% and the Activity (HCT-8 [31]) was “Dose-dependent effect”.

In the case of COc1ccc(C(=O)/C=C/c2ccccc2OC(=O)c2ccccc2OC(C)=O)cc1, the Activity (DLD-1 [2]) is reported as “Active” and the Activity (HCT-8 [4]) is reported as “Active”.

For CC(=O)Oc1ccccc1C(=O)Oc1ccccc1/C=C/C(=O)c1ccc(Br)cc1, the Activity (DLD-1 [2]) was “Active” and the Activity (HCT-8 [4]) was “Active”.

With CC(=O)Oc1ccccc1C(=O)Oc1ccccc1/C=C/C(=O)c1ccc([N+](=O)[O-])cc1 the Activity (DLD-1 [2]) was >50% and the Activity (HCT-8 [4]) was >50%.

In the case of CC(=O)Oc1ccccc1C(=O)Oc1ccccc1/C=C/C(=O)c1ccc(C)cc1, the Activity (DLD-1 [2]) is reported as “Active” and the Activity (HCT-8 [4]) is reported as “Active”.

With CC(=O)Oc1ccccc1C(=O)Oc1ccc(C)cc1/C=C/C(=O)c1ccc(Cl)cc1 the Activity (DLD-1 [2]) was “Active” and the Activity (HCT-8 [4]) was “Active”.

In the case of CC(=O)Oc1ccccc1C(=O)Oc1ccc(Br)cc1/C=C/C(=O)c1ccc(Cl)cc1, the Activity (DLD-1 [2]) is reported as “Active” and the Activity (HCT-8 [4]) is reported as “Active”.
